Test results published in ChEMBL document CHEMBL4477183, “Antimicrobial Peptide from the Wild Bee Hylaeus signatus Venom and Its Analogues: Structure-Activity Study and Synergistic Effect with Antibiotics” (J Nat Prod, 2016).
The source made the active and inactive calls. No cut-off for these calls is given here.

What was measured:
[1] = system: Staphylococcus aureus; assay: Antimicrobial activity against Staphylococcus aureus clinical isolates from university hospital in Motol assessed as reduction in bacterial growth after 20 hrs by drop diffusion test; assay type: functional
[2] = system: Escherichia coli; assay: Antimicrobial activity against Escherichia coli assessed as reduction in bacterial growth after 20 hrs by […]; assay type: functional
Procedure, shortened: (§1)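 Broth microdilution in LB (YPG for C. albicans) with 2-fold serial dilutions, final 0.1–100 μM. Mid-log cells grown 3–5 h at 37 °C were added at about 5 × 10^5 cfu/mL, then incubated 20 h at 37 °C with shaking. A540 was read every 15 min to build growth curves. Medium with cells served as growth control; at least three runs in duplicate.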

[3] = system: Pseudomonas aeruginosa; assay: Antimicrobial activity against Pseudomonas aeruginosa 5482 assessed as reduction in bacterial growth after 20 hrs […]; assay type: functional; settings: Pseudomonas aeruginosa, 5482, 20 h; procedure, shortened: as §1
[4] = system: Pseudomonas aeruginosa; assay: Antimicrobial activity against Pseudomonas aeruginosa clinical isolates assessed as reduction in bacterial growth after 20 hrs by […]; assay type: functional; procedure, shortened: as §1
[5] = Hemolytic activity in human type RBC after 1 hr; assay type: ADME, cell-based, Erythrocyte; settings: red blood cells (erythrocytes), read-out: LC50
Procedure, shortened: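 Peptides at 2.5–400 μM were incubated with a 4% suspension of human erythrocytes in physiological solution for 1 h at 37 °C, then centrifuged at 250g for 5 min; supernatant A540 was read. Saline-treated cells gave 0% lysis and 0.2% Triton X-100 gave 100%. LC50 is the concentration lysing 50% of cells; duplicates in at least two independent experiments.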

[6] = system: Candida albicans; assay: Antifungal activity against Candida albicans assessed as reduction in fungal growth after 20 hrs by […]; assay type: functional; procedure, shortened: as §1
[7] = system: Micrococcus luteus; assay: Antimicrobial activity against Micrococcus luteus assessed as reduction in bacterial growth after 20 hrs by […]; assay type: functional; procedure, shortened: as §1
[8] = system: Bacillus subtilis; assay: Antimicrobial activity against Bacillus subtilis assessed as reduction in bacterial growth after 20 hrs by […]; assay type: functional; procedure, shortened: as §1
[9] = system: Staphylococcus aureus; assay: Antimicrobial activity against Staphylococcus aureus clinical isolates assessed as FIC index in presence of amoxicillin after 20 hrs by drop diffusion test; assay type: functional
[10] = system: Pseudomonas aeruginosa; assay: Antimicrobial activity against Pseudomonas aeruginosa clinical isolates assessed as FIC index in presence of tetracycline after 20 hrs by drop diffusion test; assay type: functional
[11] = system: Pseudomonas aeruginosa; assay: Antimicrobial activity against Pseudomonas aeruginosa clinical isolates assessed as FIC index in presence of rifampicin after 20 hrs by drop diffusion test; assay type: functional
[12] = system: Pseudomonas aeruginosa; assay: Bactericidal activity against Pseudomonas aeruginosa assessed as reduction in bacterial count at 8 uM after 60 mins by time kill assay; assay type: functional
Procedure, shortened: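 Time-kill: P. aeruginosa (final about 5 × 10^5 cfu/mL) in LB with peptide (8 μM) or medium control was incubated 4 h at 37 °C with shaking. Samples were taken at 0–240 min, serially diluted in 0.9% NaCl and plated on LB agar overnight at 37 °C. Viable counts are given as cfu/mL; means of four independent measurements.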

[13] = system: Pseudomonas aeruginosa; assay: Antimicrobial activity against Pseudomonas aeruginosa assessed as disruption of cell envelope at 30 uM after 60 mins by negative staining based TEM analysis; assay type: functional, organism-based
Procedure, shortened: (§2)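 P. aeruginosa at 10^8 cfu/mL was exposed to peptide at 30 or 150 μM for 60 min, with untreated cells as control. Cells were centrifuged, washed twice in 0.9% NaCl and adsorbed 5–10 min on Parlodion-carbon-coated copper grids. They were negatively stained 30–40 s with 0.25% phosphotungstic acid (pH 7.3) plus 0.01% BSA, air-dried and imaged by TEM.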

[14] = system: Pseudomonas aeruginosa; assay: Antimicrobial activity against Pseudomonas aeruginosa assessed as compact cell levels at 30 uM after 60 mins by negative staining based TEM analysis; assay type: functional; procedure, shortened: as §2
[15] = system: Pseudomonas aeruginosa; assay: Antimicrobial activity against Pseudomonas aeruginosa assessed as detached cell envelope at 30 uM after 60 mins by negative staining based TEM analysis; assay type: functional, organism-based; procedure, shortened: as §2
[16] = system: Pseudomonas aeruginosa; assay: Antimicrobial activity against Pseudomonas aeruginosa assessed as flagella attachment level at 30 uM after 60 mins by negative staining based TEM analysis; assay type: functional, organism-based; procedure, shortened: as §2
[17] = system: Pseudomonas aeruginosa; assay: Antimicrobial activity against Pseudomonas aeruginosa assessed as cell damage at 150 uM after 60 mins by negative staining based TEM analysis; assay type: functional, organism-based; procedure, shortened: as §2
[18] = system: Pseudomonas aeruginosa; assay: Antimicrobial activity against Pseudomonas aeruginosa assessed as cell envelope detachment at 150 uM after 60 mins by negative staining based TEM analysis; assay type: functional, organism-based; procedure, shortened: as §2
[19] = system: Pseudomonas aeruginosa; assay: Antimicrobial activity against Pseudomonas aeruginosa assessed as flagella detachment at 150 uM after 60 mins by negative staining based TEM analysis; assay type: functional, organism-based; procedure, shortened: as §2
[20] = system: Pseudomonas aeruginosa; assay: Induction of cell permeabilization in Pseudomonas aeruginosa assessed as propidium iodide uptake 10 to 100 mins; assay type: functional, organism-based
Procedure, shortened: (§3)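 Mid-log P. aeruginosa was washed twice and resuspended in PBS (pH 7) at 10^8 cfu/mL with propidium iodide at 10 μg/mL. Peptide was added by 2-fold serial dilution in PBS (0.625–20 μM), with PBS as blank and octenidine dihydrochloride (4 μM final) as positive control. Plates were kept at 37 °C in the dark for 120 min, reading fluorescence (ex 544/em 620 nm) every minute. Means of at least three measurements.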

[21] = system: Pseudomonas aeruginosa; assay: Antimicrobial activity against Pseudomonas aeruginosa assessed as induction of inner bacterial content leakage at 30 uM after 60 mins by TEM analysis; assay type: functional, organism-based; procedure, shortened: as §2
[22] = system: Pseudomonas aeruginosa; assay: Antimicrobial activity against Pseudomonas aeruginosa assessed as induction of cell integrity break down at 30 uM after 60 mins by TEM analysis; assay type: functional, organism-based; procedure, shortened: as §2
[23] = system: Staphylococcus aureus; assay: Antimicrobial activity against Staphylococcus aureus 6271 assessed as reduction in bacterial growth after 20 hrs by broth microdilution assay; settings: Staphylococcus aureus, 6271, 20 h
[24] = system: Staphylococcus epidermidis; assay: Antimicrobial activity against Staphylococcus epidermidis assessed as reduction in bacterial growth after 20 hrs by broth microdilution assay
[25] = system: Staphylococcus aureus; assay: Antimicrobial activity against Staphylococcus aureus clinical isolates from Liberec regional hospital assessed as reduction in bacterial growth after 20 hrs by broth microdilution assay
[26] = system: Staphylococcus aureus; assay: Antimicrobial activity against Staphylococcus aureus clinical isolates from Liberec regional hospital assessed as reduction in bacterial growth after 20 hrs by […]; assay type: functional; procedure, shortened: as §1
[27] = system: Pseudomonas aeruginosa; assay: Induction of cell permeabilization in Pseudomonas aeruginosa assessed as propidium iodide uptake at 5 to 10 uM after 10 mins; assay type: functional, organism-based; procedure, shortened: as §3
[28] = system: Pseudomonas aeruginosa; assay: Bactericidal activity against Pseudomonas aeruginosa assessed as reduction in bacterial count at 24 uM after 60 mins by time kill assay; assay type: functional
Procedure, shortened: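 P. aeruginosa inoculum about 5 × 10^5 cfu/mL in LB mixed 1:1 with LB alone or LB containing test agent at final 8, 24, 80 or 20 μM. Incubation was at 37 °C with shaking for 4 h. Aliquots taken at 0–240 min were serially diluted in 0.9% NaCl and plated on LB agar overnight at 37 °C. Viable cfu/mL were counted; means of four independent measurements.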

[29] = system: Pseudomonas aeruginosa; assay: Ratio of MIC for Pseudomonas aeruginosa to PC50 for induction of permeabilization in Pseudomonas aeruginosa; assay type: functional
Procedure, shortened: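 PC50: washed 10^8 cfu/mL cells in PBS pH 7 with PI 10 μg/mL, peptide 0.31–80 μM, 90 min at 37 °C dark, fluorescence 544/620 nm as % of 4 μM octenidine, interpolated from log-concentration curve.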

| Substance | MIC [1] [µM] | MIC [2] [µM] | MIC [3] [µM] | MIC [4] [µM] | HC50 at 1 h [5] [µM] | MIC [6] [µM] | MIC [7] [µM] | MIC [8] [µM] | fractional inhibitory concentration index (FICI) [9] | fractional inhibitory concentration index (FICI) [10] | fractional inhibitory concentration index (FICI) [11] | Activity [20] | Activity [22] | MIC [23] [µM] | MIC [24] [µM] | also measured |
| --- | --- | --- | --- | --- | --- | --- | --- | --- | --- | --- | --- | --- | --- | --- | --- | --- |
| H-GIMSSLMKKLKKIIAK-NH2 | 23 | 9 | 5 | 7.4 | > 400 | 5.2 | ≤ 3 | ≤ 7 | 0.33 | 0.65 | 0.43 | Active | Active | 32 | 1.9 | fold change (FC) [12]: 2; Activity [13]: Active; Activity [14]: 60%; Activity [15]: Active; Activity [16]: Active; Activity [17]: Active; Activity [18]: Active; Activity [19]: Active; Activity [21]: Active; MIC [25]: 7.6 µM |
| H-GIWSSLLKKLKKIIAK-NH2 | 5.3 | 1.6 | 6.3 | 21 | 165 | 16 | ≤ 3 | ≤ 7 | 0.4 | 0.35 | 0.27 | Dose-dependent effect | Dose-dependent effect | 20 | 1.5 | MIC [26]: 4.6 µM; Activity [27]: Active; fold change (FC) [28]: 2; Ratio [29]: 30 |
